Measured values published in ChEMBL document CHEMBL2434858, “Synthesis and allosteric modulation of the dopamine receptor by peptide analogs of L-prolyl-L-leucyl-glycinamide (PLG) modified in the L-proline or L-proline and L-leucine scaffolds” (Eur J Med Chem, 2013).
Active and inactive are the calls of the source. The calls are words filed in the database; no cut-off is given here. Residues, ends and D or L forms follow the SMILES beside them.

What was measured:
[1] = target: D(2) dopamine receptor (Homo sapiens) (UniProt P14416); experiment: Positive allosteric modulation of human dopamine D2S receptor expressed in CHO cell membranes assessed as stimulation of [3H]-NPA binding at 10^-8 to 10^-4 M after 60 mins by beta scintillation counting analysis
Method in brief: (§1)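 Membranes from confluent CHO cells stably expressing human D2S, homogenized and spun at 48,400 g. Membranes were incubated with 0.25 nM [3H]NPA plus compound (eight concentrations) for 60 min at 25 °C in 50 mM Tris-HCl pH 7.4, 120 mM NaCl, 5 mM KCl, 4 mM MgCl2, 1 mM EDTA. Nonspecific binding was defined with (+)-butaclamol. Samples were filtered through PEI-treated filters. Result is % increase of specific binding over compound-free control; duplicates, three experiments, ANOVA.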

[2] = target: D(2) dopamine receptor (Homo sapiens) (UniProt P14416); experiment: Positive allosteric modulation of human dopamine D2S receptor expressed in CHO cell membranes assessed as stimulation of [3H]-NPA binding at 10^-12 to 10^-9 M after 60 mins by beta scintillation counting analysis; method in brief: as §1
[3] = target: D(2) dopamine receptor (Homo sapiens) (UniProt P14416); experiment: Positive allosteric modulation of human dopamine D2S receptor expressed in CHO cell membranes assessed as stimulation of [3H]-NPA binding at 1 to 10 uM after 60 mins by beta scintillation counting analysis; method in brief: as §1

Sequence of D(2) dopamine receptor (Homo sapiens) (P14416 whole entry): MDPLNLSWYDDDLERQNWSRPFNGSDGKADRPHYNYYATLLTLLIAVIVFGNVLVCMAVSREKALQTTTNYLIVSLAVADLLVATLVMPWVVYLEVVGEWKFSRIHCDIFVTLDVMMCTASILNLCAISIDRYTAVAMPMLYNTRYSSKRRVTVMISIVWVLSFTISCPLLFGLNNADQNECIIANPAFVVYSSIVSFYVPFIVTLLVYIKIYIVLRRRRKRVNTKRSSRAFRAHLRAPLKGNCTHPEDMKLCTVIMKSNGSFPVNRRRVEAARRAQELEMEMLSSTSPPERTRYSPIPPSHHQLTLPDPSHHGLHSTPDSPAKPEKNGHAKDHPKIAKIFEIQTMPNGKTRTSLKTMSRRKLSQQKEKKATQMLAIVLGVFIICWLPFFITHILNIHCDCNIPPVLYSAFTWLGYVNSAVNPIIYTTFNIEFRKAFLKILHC

| Activity [1] | Activity [2] | Activity [3] | Compound |
| --- | --- | --- | --- |
| inactive | Active |  | CC(C)C[C@H](NC(=O)[C@@H]1CCCN1)C(=O)NCC(N)=O (H-Pro-Leu-Gly-NH2) |
|  |  | Active | COC(=O)CNC(=O)[C@H](CC(C)C)NC(=O)[C@H]1N[C@H](CN=[N+]=[N-])C[C@@H]1CN=[N+]=[N-] |
| inactive | Active |  | CC(C)[C@H](NC(=O)[C@H]1N[C@H](CN=[N+]=[N-])C[C@@H]1CN=[N+]=[N-])C(=O)NCC(=O)O |
|  |  | Active | CC(C)C[C@H](NC(=O)[C@@H]1N[C@@H](CN=[N+]=[N-])C[C@H]1CN=[N+]=[N-])C(=O)NCC(N)=O |
|  |  | Active | CC(C)C[C@H](NC(=O)[C@@H]1N[C@@H](CN=[N+]=[N-])C[C@H]1CN=[N+]=[N-])C(=O)NCC(=O)O |
|  |  | Active | CC(C)[C@H](NC(=O)[C@@H]1N[C@@H](CN=[N+]=[N-])C[C@H]1CN=[N+]=[N-])C(=O)NCC(N)=O |
|  |  | Active | COC(=O)CNC(=O)[C@H](CC(C)C)NC(=O)[C@@H]1N[C@@H](CN=[N+]=[N-])C[C@H]1CN=[N+]=[N-] |
|  |  | Active | CC(C)[C@H](NC(=O)[C@@H]1N[C@@H](CN=[N+]=[N-])C[C@H]1CN=[N+]=[N-])C(=O)NCC(=O)O |
|  |  | Active | COC(=O)CNC(=O)[C@@H](NC(=O)[C@@H]1N[C@@H](CN=[N+]=[N-])C[C@H]1CN=[N+]=[N-])C(C)C |
| inactive | Active |  | CC(C)[C@H](NC(=O)[C@H]1N[C@H](CN=[N+]=[N-])C[C@@H]1CN=[N+]=[N-])C(=O)NCC(N)=O |
|  |  | Active | CC(C)C[C@H](NC(=O)[C@H]1N[C@H](CN=[N+]=[N-])C[C@@H]1CN=[N+]=[N-])C(=O)NCC(N)=O |
|  |  | Active | COC(=O)CNC(=O)[C@@H](NC(=O)[C@H]1N[C@H](CN=[N+]=[N-])C[C@@H]1CN=[N+]=[N-])C(C)C |
